# Measurements pooled from the literature.
# Compare with care: the assays were run in different laboratories.
# Target: Tyrosine-protein kinase HCK (HCK, Homo sapiens, UniProt P08631)
Structure (SMILES),read-out,method,tested at,remaining binding [%]
C[C@@H](c1ccc(-n2cnc3c(N)ncnc32)cc1)N1CCc2nn(C)c(Cc3ccccc3)c2C1=O,binding,competition with immobilised ligand,0.1 µM,86
Cc1cnc(Nc2ccc(C(=O)N3CCC(N4CCCC4)CC3)cc2)nc1-c1cc2ccccc2s1,binding,competition with immobilised ligand,1 µM,74
C[C@@H]1CCN(c2nccc(-c3cnn4ncccc34)n2)C1,binding,,1 µM,84
CCOCCn1cc(C(=O)Nc2ccc(-n3nc(-c4cccnc4)cc3C(F)(F)F)cn2)ccc1=O,cell-free assay,competition with immobilised ligand,1 µM,93
N[C@@H]1CCN(c2nccc(-c3cnn4ncccc34)n2)C1,binding,,1 µM,100
CO[C@@H](C)c1c(Nc2ccc([C@H](N(C)C(=O)C3CCS(=O)(=O)CC3)C(F)(F)F)cc2)cnc2cc(Cl)nn12,cell-free assay,competition with immobilised ligand,1 µM,100
O=C(Nc1c[nH]nc1C(=O)NC1CCNCC1)c1cc(F)cc(F)c1,binding,competition with immobilised ligand,1 µM,100
CCN1CCN(Cc2ccc(C(=O)Nc3ccc(C)c(Oc4ccc5c(c4)CC(=O)N5)c3)cc2C(F)(F)F)CC1,binding,competition with immobilised ligand,1 µM,80
COc1cnc(Nc2cccc(S(N)(=O)=O)c2)nc1N1CCN(c2ccccc2)C(=O)C1,binding,competition with immobilised ligand,1 µM,100
CN(C)c1nccc(-c2cnc3ncccn23)n1,binding,,1 µM,100
CS(=O)(=O)c1cc(C2(NC(=O)c3cncc4c3cnn4-c3ccc(F)cc3)CC2)ccn1,cell-free assay,competition with immobilised ligand,1 µM,100
F[C@@H]1CCN(c2nccc(-c3cnn4ncccc34)n2)C1,binding,,1 µM,78
FC(F)(F)Oc1cccc(-c2cnc3ccc(-c4ccncc4)nn23)c1,cell-free assay,competition with immobilised ligand,5 µM,71
CC(C)CC(=O)N1CCc2nc(-c3ccc(Br)cc3)nc(N(C)Cc3ccccc3)c2C1,cell-free assay,competition with immobilised ligand,0.1 µM,94
O=C(NCCCN1CCOCC1)c1ccc(Nc2ncc(Cl)c(-c3ccc(Cl)s3)n2)cc1,binding,competition with immobilised ligand,1 µM,100
CCS(=O)(=O)c1cc2cc(C[C@](O)(CC(C)(C)c3ccc(F)cc3C(N)=O)C(F)(F)F)[nH]c2cn1,cell-free assay,competition with immobilised ligand,1 µM,100
C=CC(=O)N1CCC(C(=O)NCC(=O)N2CCN(c3nc(-c4cnc(N)nc4C(F)F)nc(N4CCOCC4)n3)CC2)CC1,binding,competition with immobilised ligand,1 µM,86
CN(C)c1ncc(F)c(-c2cnn3ncccc23)n1,binding,,1 µM,46
COCCOc1nc(-c2ccc(Cl)nc2)nc2c1CN(C(=O)c1ncn3ccccc13)CC2,cell-free assay,competition with immobilised ligand,0.1 µM,100
c1cnn2ncc(-c3ccnc(N4CCC45COC5)n3)c2c1,binding,,1 µM,90
O=C(c1ccc(Nc2ncc(Cl)c(-c3cc4ccccc4s3)n2)cc1)N1CCC(N2CCCC2)CC1,binding,competition with immobilised ligand,1 µM,100
